Data: ChEMBL document CHEMBL3763062, “Conformational Analysis of the Host-Defense Peptides Pseudhymenochirin-1Pb and -2Pa and Design of Analogues with Insulin-Releasing Activities and Reduced Toxicities” (J Nat Prod, 2015)
pIC50: −log10 of the molar value. Converted amounts (≈) assume the structure as drawn. Residues, ends and D or L forms follow the SMILES beside them.

Assays:
A549 = assay: Cytotoxicity against human A549 cells assessed as cell viability after 24 hrs by CellTiter-Glo luminescent assay; assay type: functional, cell-based; details: A549, 24 h
Method in brief: (§1)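 Human tumour lines and HUVEC were cultured at 37 °C in medium with antibiotics. Cells were seeded at 5 × 10³ cells/well and exposed to peptides (10⁻⁶–10⁻⁴ M) in triplicate for 24 h at 37 °C. Viability was read as ATP luminescence. IC50 is the mean concentration giving 50% cell death over at least three independent experiments.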

MDA-MB-231 = assay: Cytotoxicity against human MDA-MB-231 cells assessed as cell viability after 24 hrs by CellTiter-Glo luminescent assay; assay type: functional, cell-based; details: MDA-MB-231, 24 h; method in brief: as §1
HT-29 = assay: Cytotoxicity against human HT-29 cells assessed as cell viability after 24 hrs by CellTiter-Glo luminescent assay; assay type: functional, cell-based; details: HT-29, 24 h; method in brief: as §1
HUVEC = assay: Cytotoxicity against human HUVEC cells assessed as cell viability after 24 hrs by CellTiter-Glo luminescent assay; assay type: cell-based; method in brief: as §1
[1] = Cytotoxicity against Swiss mouse RBC assessed as hemolytic activity […]; assay type: cell-based; details: Erythrocyte
Method in brief: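 Erythrocytes came from male NIH Swiss mice and were exposed to peptides at 1.6 × 10⁻⁶ to […]. IC50 is the mean concentration producing 50% haemolysis.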

[2] = Cytotoxicity in rat BRIN-BD11 cells assessed as LDH release at >= 1 uM after 20 mins by CytoTox96 assay; assay type: cell-based; details: brin-bd11, 20 min
Method in brief: (§2)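 BRIN-BD11 monolayers were exposed to peptides (10⁻¹¹ to 3 × 10⁻⁶ M; n = 6) for 20 min at 37 °C in KRB buffer with 5.6 mM glucose. LDH in the supernatant was quantified by a colorimetric kit and compared with 5.6 mM glucose alone.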

[3] = Induction of insulin release in rat BRIN-BD11 cells at […] after 20 mins measured per 10^6 cells by radioimmunoassay in presence of 5.6 mM glucose (reference value: 0.97 to 1.05 ng); assay type: functional
[4] = Cytotoxicity in rat BRIN-BD11 cells assessed as LDH release at 1 or 3 uM after 20 mins by CytoTox96 assay; assay type: cell-based; details: brin-bd11, 20 min; method in brief: as §2
[5] = (§3) Induction of insulin release in rat BRIN-BD11 cells after 20 mins by radioimmunoassay in presence of 5.6 mM glucose; assay type: functional; details: BRIN-BD11, 20 min, read-out: MEC
Method in brief: (§4)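 BRIN-BD11 cells were seeded and allowed to attach overnight at 37 °C. They were then incubated 20 min at 37 °C with peptides (10⁻¹¹ to 3 × 10⁻⁶ M; n = 8) in KRB buffer with 5.6 mM glucose. Supernatant insulin was measured by radioimmunoassay, expressed as ng/10⁶ cells/20 min, and compared with 5.6 mM glucose alone.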

[6] = Induction of insulin release in rat BRIN-BD11 cells at 3 uM after 20 mins in presence of 5.6 mM glucose by radioimmunoassay relative to control; assay type: functional; method in brief: as §4
Escherichia coli = assay: Antibacterial activity against Escherichia coli ATCC 25922 by microdilution method; assay type: functional
Method in brief: (§5)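 Reference ATCC strains tested. The MIC was determined by standard broth microdilution in three independent experiments.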

Pseudomonas aeruginosa = assay: Antibacterial activity against Pseudomonas aeruginosa ATCC 27853 by microdilution method; assay type: functional; method in brief: as §5
Staphylococcus aureus = assay: Antibacterial activity against Staphylococcus aureus ATCC 25923 by microdilution method; assay type: functional; method in brief: as §5
[7] = test system: Staphylococcus epidermidis; assay: Antibacterial activity against Staphylococcus epidermidis ATCC 12228 by microdilution method; assay type: functional; method in brief: as §5
[8] = Cytotoxicity in rat BRIN-BD11 cells assessed as LDH release at >1 uM after 20 mins by CytoTox96 assay; assay type: cell-based; details: brin-bd11, 20 min; method in brief: as §2
BRIN-BD11 = assay: as §3; assay type: functional; method in brief: as §4

Compound | pIC50 (A549) | pIC50 (MDA-MB-231) | pIC50 (HT-29) | pIC50 (HUVEC) | pIC50 [1] | Activity [2] | Activity [3] [ng] | Activity [4] | minimal effective concentration [5] [µM] | Activity [6] [%] | MIC (Escherichia coli) [µM] | MIC (Pseudomonas aeruginosa) [µM] | MIC (Staphylococcus aureus) [µM] | MIC [7] [µM] | Activity [8] | Activity (BRIN-BD11)
H-GIFPIFAKLLGKVIKVASSLISKGRTK-OH [listing 1 of 2 here] | 5.60 | 5.37 | 5.25 | 5.30 | 5.40 | Toxic | – | – | – | – | – | – | – | – | – | –
C[C@H](N)C(=O)O [ALANINE] | – | – | – | – | – | – | 4.2 | – | – | – | – | – | – | – | – | –
CC[C@H](C)[C@H](N)C(=O)N[C@@H](CCCCN)C(=O)N[C@H](C(=O)N1CCC[C@H]1C(=O)N[C@@H](CO)C(=O)N[C@@H](Cc1ccccc1)C(=O)N[C@@H](Cc1ccccc1)C(=O)N[C@H](CCCNC(=N)N)C(=O)N[C@@H](CC(N)=O)C(=O)N[C@H](C(=O)N[C@@H](CC(C)C)C(=O)N[C@@H](CCCCN)C(=O)N[C@@H](CCCCN)C(=O)N[C@H](C(=O)NCC(=O)N[C@@H](CCCCN)C(=O)N[C@@H](CCC(=O)O)C(=O)N[C@@H](C)C(=O)N[C@H](C(=O)N[C@@H](CO)C(=O)N[C@@H](CC(C)C)C(=O)N[C@H](C(=O)N[C@@H](C)C(=O)NCC(=O)N[C@@H](C)C(=O)N[C@@H](CC(C)C)C(=O)N[C@@H](CCCCN)C(=O)N[C@@H](CCC(N)=O)C(=O)N[C@@H](CO)C(=O)O)[C@@H](C)CC)C(C)C)C(C)C)[C@@H](C)CC)[C@@H](C)CC | 5.14 | 4.70 | 4.46 | 4.57 | < 4.00 | – | – | Non-toxic | 0.0003 | 190 | 2.5 (≈ 7.89 µg/mL) | 10 (≈ 31.6 µg/mL) | 80 (≈ 253 µg/mL) | 40 (≈ 126 µg/mL) | – | –
CC[C@H](C)[C@H](N)C(=O)N[C@@H](CCCCN)C(=O)N[C@H](C(=O)N1CCC[C@H]1C(=O)N[C@@H](CO)C(=O)N[C@@H](Cc1ccccc1)C(=O)N[C@@H](Cc1ccccc1)C(=O)N[C@@H](CCCNC(=N)N)C(=O)N[C@@H](CC(N)=O)C(=O)N[C@H](C(=O)N[C@@H](CC(C)C)C(=O)N[C@@H](CCCCN)C(=O)N[C@@H](CCCCN)C(=O)N[C@H](C(=O)NCC(=O)N[C@@H](CCCCN)C(=O)N[C@H](CCCCN)C(=O)N[C@@H](C)C(=O)N[C@H](C(=O)N[C@@H](CO)C(=O)N[C@@H](CC(C)C)C(=O)N[C@H](C(=O)N[C@@H](C)C(=O)NCC(=O)N[C@@H](C)C(=O)N[C@@H](CC(C)C)C(=O)N[C@@H](CCCCN)C(=O)N[C@@H](CCC(N)=O)C(=O)N[C@@H](CO)C(=O)O)[C@@H](C)CC)C(C)C)C(C)C)[C@@H](C)CC)[C@@H](C)CC | 5.68 | 5.44 | 4.96 | 5.30 | 4.72 | Toxic | – | – | 0.0003 | – | – | – | – | – | – | –
CC[C@H](C)[C@H](N)C(=O)N[C@@H](CCCCN)C(=O)N[C@H](C(=O)N1CCC[C@H]1C(=O)N[C@@H](CO)C(=O)N[C@@H](Cc1ccccc1)C(=O)N[C@@H](Cc1ccccc1)C(=O)N[C@@H](CCCNC(=N)N)C(=O)N[C@@H](CC(N)=O)C(=O)N[C@H](C(=O)N[C@@H](CC(C)C)C(=O)N[C@@H](CCCCN)C(=O)N[C@@H](CCCCN)C(=O)N[C@H](C(=O)NCC(=O)N[C@@H](CCCCN)C(=O)N[C@@H](CCC(=O)O)C(=O)N[C@@H](C)C(=O)N[C@H](C(=O)N[C@@H](CO)C(=O)N[C@@H](CC(C)C)C(=O)N[C@H](C(=O)N[C@@H](C)C(=O)NCC(=O)N[C@@H](C)C(=O)N[C@@H](CC(C)C)C(=O)N[C@@H](CCCCN)C(=O)N[C@@H](CCC(N)=O)C(=O)N[C@@H](CO)C(=O)O)[C@@H](C)CC)C(C)C)C(C)C)[C@@H](C)CC)[C@@H](C)CC | 5.60 | 5.18 | 5.02 | 5.25 | 4.52 | – | – | – | 0.0001 | 530 | 10 (≈ 31.6 µg/mL) | 20 (≈ 63.1 µg/mL) | 5 (≈ 15.8 µg/mL) | 2.5 (≈ 7.89 µg/mL) | Toxic | Dose-dependent effect
H-GIFPIFAKLLGKVIKVASSLISKGRTK-OH [listing 2 of 2 here] | – | – | – | – | – | – | – | – | 0.001 | – | – | – | – | – | – | –
CC[C@H](C)[C@H](NC(=O)CN)C(=O)N[C@@H](Cc1ccccc1)C(=O)N1CCC[C@H]1C(=O)N[C@H](C(=O)N[C@@H](Cc1ccccc1)C(=O)N[C@@H](C)C(=O)N[C@@H](CCCCN)C(=O)N[C@@H](CC(C)C)C(=O)N[C@@H](CC(C)C)C(=O)NCC(=O)N[C@@H](CCCCN)C(=O)N[C@H](C(=O)N[C@H](C(=O)N[C@@H](CCCCN)C(=O)N[C@H](C(=O)N[C@@H](C)C(=O)N[C@@H](CO)C(=O)N[C@@H](CO)C(=O)N[C@@H](CC(C)C)C(=O)N[C@H](C(=O)N[C@@H](CO)C(=O)N[C@@H](CCCCN)C(=O)NCC(=O)N[C@@H](CCCNC(=N)N)C(=O)NC(C(=O)N[C@@H](CCC(=O)O)C(=O)O)[C@@H](C)O)[C@@H](C)CC)C(C)C)[C@@H](C)CC)C(C)C)[C@@H](C)CC (some centres not stated) (HELM PEPTIDE1{G.I.F.P.I.F.A.K.L.L.G.K.V.I.K.V.A.S.S.L.I.S.K.G.R.[C[C@@H](O)C(N[*:1])C(=O)[*:2]].E}$$$$V2.0) | 5.22 | 5.21 | 4.92 | 4.17 | 5.15 | – | – | – | 0.0001 | 700 | 80 (≈ 230 µg/mL) | 80 (≈ 230 µg/mL) | 5 (≈ 14.4 µg/mL) | 5 (≈ 14.4 µg/mL) | Toxic | –
